# Measured values: the RNAGym collection of RNA variant scans (doi:10.1002/anie.201605470)
# B1: Osa-1-4 twister ribozyme (parent)
# chain: CCGCCUAACACUGCCAAUGCCGGUCCCAAGCCCGGAUAAAAGUGGAGGGGGCGG
# Variants of: B1
# Experiment: self-cleavage, relative activity (ratio to wild type); higher = more cleavage; co-transcriptional
# How it was run: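 Values are relative activity: the fraction cleaved, normalised to wild type. A doped DNA template for a 54-nucleotide twister ribozyme from Oryza sativa had 97 % wild-type base and 1 % of each other base at the 48 positions downstream of the cleavage site. The RNA was transcribed in vitro for 2 h at 37 °C so that it could cleave itself co-transcriptionally, then sequenced deeply, with cleavage status scored from the presence or absence of upstream sequence in reads.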
row,Variant,self-cleavage
1,CCGCCUAACACUGCCAGUGCCGGUCCCAAGCCCGGAUAAAAGUGGAGGGAGCGG [A17G G50A],0.51
2,CCGCCUAACACUGCCAGUGCCGGUCCCAAGCCCGGAUAAAAGUGGAGGGCGCGG [A17G G50C],0.91
3,CCGCCUAACACUGCCAGUGCCGGUCCCAAGCCCGGAUAAAAGUGGAGGGUGCGG [A17G G50U],0.99
4,CCGCCUACCACUGCCAUUGCCGGUCCCAAGCCCGGAUAAAAGUGGAGGGGGCGG [A17U A8C],0.11
5,CCGCCUAGCACUGCCAUUGCCGGUCCCAAGCCCGGAUAAAAGUGGAGGGGGCGG [A17U A8G],0.62
6,CCGCCUAUCACUGCCAUUGCCGGUCCCAAGCCCGGAUAAAAGUGGAGGGGGCGG [A17U A8U],0.42
7,CCGCCUAACACUGCCAGUGCCGGUCCCAAGCCCGGAUAAAAGUGGAGGGGGCGU [A17G G54U],0.91
8,CCGCCUAACACUGCCAGUGCCGGUCCCAAGCCCGGAUAAAAGUGGAGGGGGCGC [A17G G54C],0.92
9,CCGCCUAACACUGCCAGUGCCGGUCCCAAGCCCGGAUAAAAGUGGAGGGGGCGA [A17G G54A],0.9
10,CCGCCUAACACUGCCAUUGCAGGUCCCAAGCCCGGAUAAAAGUGGAGGGGGCGG [A17U C21A],0.83
11,CCGCCUAACACUGCCAUUGCUGGUCCCAAGCCCGGAUAAAAGUGGAGGGGGCGG [A17U C21U],1.05
12,CCGCCUAACACUGCCAUUGCGGGUCCCAAGCCCGGAUAAAAGUGGAGGGGGCGG [A17U C21G],0.09
13,CCGCCUAACACUGCCAUUGCCGGUCCCAAGCCCGGAUAAAAGUGGUGGGGGCGG [A17U A46U],0.1
14,CCGCCUAACACUGCCAUUGCCGGUCCCAAGCCCGGAUAAAAGUGGCGGGGGCGG [A17U A46C],0.04
15,CCGCCUAACACUGCCAUUGCCGGUCCCAAGCCCGGAUAAAAGUGGGGGGGGCGG [A17U A46G],0.09
16,CCGCCUAACACUGCCAGCGCCGGUCCCAAGCCCGGAUAAAAGUGGAGGGGGCGG [A17G U18C],0.52
17,CCGCCUAACACUGCCAGAGCCGGUCCCAAGCCCGGAUAAAAGUGGAGGGGGCGG [A17G U18A],0.94
18,CCGCCUAACACUGCCAGGGCCGGUCCCAAGCCCGGAUAAAAGUGGAGGGGGCGG [A17G U18G],0.85
19,CCGCCUAAUACUGCCAUUGCCGGUCCCAAGCCCGGAUAAAAGUGGAGGGGGCGG [A17U C9U],0.81
20,CCGCCUAAAACUGCCAUUGCCGGUCCCAAGCCCGGAUAAAAGUGGAGGGGGCGG [A17U C9A],0.41
21,CCGCCUAAGACUGCCAUUGCCGGUCCCAAGCCCGGAUAAAAGUGGAGGGGGCGG [A17U C9G],0.8
22,CCGCCUAACACUGCCAUUGCCGGUCCCAAGGCCGGAUAAAAGUGGAGGGGGCGG [A17U C31G],0.12
23,CCGCCUAACACUGCCAUUGCCGGUCCCAAGACCGGAUAAAAGUGGAGGGGGCGG [A17U C31A],0.05
24,CCGCCUAACACUGCCAUUGCCGGUCCCAAGUCCGGAUAAAAGUGGAGGGGGCGG [A17U C31U],0.94
25,CCGCCUAACACUGCCAGUGCCGGUCCCAAGCCCGGAUAAAAGUGGAGUGGGCGG [A17G G48U],0.12

row,Variant,self-cleavage
1,CCGCCUAACACUGCCAUUGCCGGUCCCAAGCCCGGAUCAAAGUGGAGGGGGCGG [A17U A38C],0.98
2,CCGCCUAACACUGCCAUUGCCGGUCCCAAGCCCGGAUGAAAGUGGAGGGGGCGG [A17U A38G],1.02
3,CCGCCUAACACUGCCAUUGCCGGUCCCAAGCCCGGAUUAAAGUGGAGGGGGCGG [A17U A38U],1.02
4,CCGCCUAACACUGUCAUUGCCGGUCCCAAGCCCGGAUAAAAGUGGAGGGGGCGG [A17U C14U],0.79
5,CCGCCUAACACUGACAUUGCCGGUCCCAAGCCCGGAUAAAAGUGGAGGGGGCGG [A17U C14A],0.18
6,CCGCCUAACACUGGCAUUGCCGGUCCCAAGCCCGGAUAAAAGUGGAGGGGGCGG [A17U C14G],0.25
7,CCGCCUAACACUGCCAUUGCCGGUCACAAGCCCGGAUAAAAGUGGAGGGGGCGG [A17U C26A],0.06
8,CCGCCUAACACUGCCAUUGCCGGUCUCAAGCCCGGAUAAAAGUGGAGGGGGCGG [A17U C26U],1
9,CCGCCUAACACUGCCAUUGCCGGUCGCAAGCCCGGAUAAAAGUGGAGGGGGCGG [A17U C26G],0.09
10,CCGCCUCACACUGCCAUUGCCGGUCCCAAGCCCGGAUAAAAGUGGAGGGGGCGG [A17U A7C],0.05
11,CCGCCUUACACUGCCAUUGCCGGUCCCAAGCCCGGAUAAAAGUGGAGGGGGCGG [A17U A7U],0.09
12,CCGCCUGACACUGCCAUUGCCGGUCCCAAGCCCGGAUAAAAGUGGAGGGGGCGG [A17U A7G],0.43
13,CCGCCUAACACGGCCAGUGCCGGUCCCAAGCCCGGAUAAAAGUGGAGGGGGCGG [A17G U12G],0.39
14,CCGCCUAACACCGCCAGUGCCGGUCCCAAGCCCGGAUAAAAGUGGAGGGGGCGG [A17G U12C],0.56
15,CCGCCUAACACAGCCAGUGCCGGUCCCAAGCCCGGAUAAAAGUGGAGGGGGCGG [A17G U12A],0.86
16,CCGCCUAACACUGCCAUUGCCGGUCCCAAGCCCGGAUACAAGUGGAGGGGGCGG [A17U A39C],0.98
17,CCGCCUAACACUGCCAUUGCCGGUCCCAAGCCCGGAUAGAAGUGGAGGGGGCGG [A17U A39G],1.03
18,CCGCCUAACACUGCCAUUGCCGGUCCCAAGCCCGGAUAUAAGUGGAGGGGGCGG [A17U A39U],1.03
19,CCGCCUAACACUGCAAUUGCCGGUCCCAAGCCCGGAUAAAAGUGGAGGGGGCGG [A17U C15A],0.62
20,CCGCCUAACACUGCUAUUGCCGGUCCCAAGCCCGGAUAAAAGUGGAGGGGGCGG [A17U C15U],0.64
21,CCGCCUAACACUGCGAUUGCCGGUCCCAAGCCCGGAUAAAAGUGGAGGGGGCGG [A17U C15G],0.54
22,CCGCCUAACACUGCCAUUGCCGGUCCCGAGCCCGGAUAAAAGUGGAGGGGGCGG [A17U A28G],0.37
23,CCGCCUAACACUGCCAUUGCCGGUCCCCAGCCCGGAUAAAAGUGGAGGGGGCGG [A17U A28C],0.94
24,CCGCCUAACACUGCCAUUGCCGGUCCCUAGCCCGGAUAAAAGUGGAGGGGGCGG [A17U A28U],0.97
